Source: ChEMBL document CHEMBL4382237, “Design, Synthesis, and Biological Evaluation of 2-Nitroimidazopyrazin-one/-es with Antitubercular and Antiparasitic Activity” (J Med Chem, 2018)
In brackets after ≈: the same amount, converted by molar mass.

Legend:
Entamoeba histolytica = experiment: Antiparasitic activity against Entamoeba histolytica HM-1:IMSS trophozoites after 24 to 48 hrs by CellTiter-Glo luminescent cell viability assay; assay type: functional, organism-based
Method in brief: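 Axenic trophozoites were kept in TYI-S-33 with penicillin (100 U/mL) and streptomycin (100 µg/mL) and harvested in log phase. 5000 parasites per well were exposed to a final 8-point two-fold series of 0.39–50 µM, from 10 mM DMSO stocks. Plates were incubated 24–48 h at 37 °C under anaerobic conditions. ATP luminescence viability was read in triplicate. Percent inhibition is given at the highest concentration tested.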

HepG2 = experiment: Cytotoxicity against human HepG2 cells after 24 hrs by resazurin dye-based fluorescence assay; assay type: cell-based; conditions: hepg2, 24 h
Method in brief: (§1)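 HEK293 (3000/well) and HepG2 (5000/well) were grown 24 h in DMEM with 10% FBS at 37 °C, 5% CO2. Cells were then exposed 24 h to a dilution series up to 100 µM (0.5% DMSO). 5 µM resazurin was added for 2 h, read at ex 560/em 590. 1% Triton X-100 served as lysis control. CC50 was derived from the curves.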

Giardia intestinalis = experiment: Antiparasitic activity against Giardia lamblia WB trophozoites after 24 to 48 hrs by CellTiter-Glo luminescent cell viability assay; conditions: Giardia duodenalis
[1] = test system: Mycobacterium tuberculosis; experiment: Antibacterial activity against Mycobacterium tuberculosis H37Rv after 5 days under normoxic condition by resazurin dye-based fluorescence assay; assay type: functional, organism-based
Method in brief: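 H37Rv grown in 7H9/ADC/glycerol/Tyloxapol to mid-exponential phase, diluted to OD600 0.001 (~2 x 10^4 CFU/mL) in 7H9S with serially diluted compound. Incubated 5 days at 37 °C, then resazurin and Tween-80 added. Fluorescence (ex 530/em 590 nm) read after 24 h, normalised to no-drug and no-bacteria wells.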

[2] = test system: Trypanosoma brucei brucei; experiment: Antiparasitic activity against bloodstream form of Trypanosoma brucei brucei strain 427 after 48 hrs by resazurin dye-based assay; assay type: functional, organism-based; conditions: strain 427, 48 h
[3] = test system: Mycobacterium tuberculosis; experiment: Antibacterial activity against non-replicating Mycobacterium tuberculosis H37Rv after 5 days under hypoxic condition by resazurin dye-based fluorescence assay; assay type: functional; conditions: 120 h
Method in brief: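 Same H37Rv inoculum (OD600 0.001, ~2 x 10^4 CFU/mL) in 7H9S with serially diluted compound. Plates held 5 days at 0.1% oxygen, then resazurin plus Tween-80 added.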

HEK293 = experiment: Cytotoxicity against HEK293 cells after 24 hrs by resazurin dye-based fluorescence assay; assay type: cell-based; conditions: human, hek293, 24 h; method in brief: as §1
Acinetobacter baumannii = experiment: Antibacterial activity against Acinetobacter baumannii ATCC 19606 by broth microdilution assay; assay type: functional; conditions: ATCC 19606 = CIP 70.34 = JCM 6841
Method in brief: (§2)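 Broth microdilution run essentially per an earlier report. MIC taken as the lowest concentration with no visible growth. Replicates typically agreed within one 2-fold dilution. The median MIC is reported, with a range where the median fell between two tested concentrations.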

Klebsiella pneumoniae = experiment: Antibacterial activity against Klebsiella pneumoniae 700603 by broth microdilution assay; assay type: functional; method in brief: as §2
Candida albicans = experiment: Antifungal activity against Candida albicans ATCC 90028 by broth microdilution assay; assay type: functional; method in brief: as §2
Pseudomonas aeruginosa = experiment: Antibacterial activity against Pseudomonas aeruginosa ATCC 27853 by broth microdilution assay; assay type: functional; method in brief: as §2
Cryptococcus neoformans = experiment: Antifungal activity against Cryptococcus neoformans H99 ATCC […] broth microdilution assay; assay type: functional; conditions: var. grubii H99 ATCC 208821; method in brief: as §2
Staphylococcus aureus = experiment: Antibacterial activity against methicillin-resistant Staphylococcus aureus ATCC […] by broth microdilution assay; assay type: functional
Escherichia coli = experiment: Antibacterial activity against Escherichia coli ATCC 25922 by broth microdilution assay; assay type: functional; method in brief: as §2
Clostridioides difficile = experiment: Antibacterial activity against Clostridium difficile 630 ATCC BAA-1382 by broth microdilution assay; assay type: functional; method in brief: as §2

Row | SMILES | IC50 (Entamoeba histolytica; read-out: IC50) [µM] | IC50 (Entamoeba histolytica; read-out: pIC50 (converted)) [µM] | CC50 (HepG2) [µM] | IC50 (Giardia intestinalis) [µM] | IC50 (Giardia intestinalis; read-out: pIC50 (converted)) [µM] | MIC [1] [µg/mL] | IC50 ([2]; read-out: IC50) [µM] | IC50 ([2]; read-out: pIC50 (converted)) [µM] | MIC [3] [µg/mL] | CC50 (HEK293) [µM] | MIC (Acinetobacter baumannii) [µg/mL] | MIC (Klebsiella pneumoniae) [µg/mL] | MIC (Candida albicans) [µg/mL] | MIC (Pseudomonas aeruginosa) [µg/mL] | MIC (Cryptococcus neoformans) [µg/mL] | MIC (Staphylococcus aureus) [µg/mL] | MIC (Escherichia coli) [µg/mL] | MIC (Clostridioides difficile) [µg/mL]
1 | Cc1c(C)n2cc([N+](=O)[O-])nc2c(=O)n1Cc1cccc(OC(F)(F)F)c1 | 15 | 15.8 | 26 to 80 | 1.7 | 1.58 | 1 (≈ 2.62 µM) | 0.4 | 0.398 | 16 to 32 (≈ 41.9 to 83.7 µM) | 50.6 to 74.5 |  |  |  |  |  |  |  | 
2 | O=c1c2nc([N+](=O)[O-])cn2ccn1CCN1CCOCC1 |  |  | > 100 |  |  | >32 |  |  | > 32 | > 100 | > 32 | > 32 | > 32 | > 32 | > 32 | > 32 | > 32 | 
3 | Cc1ccc(CNC(=O)c2nc([N+](=O)[O-])c[nH]2)cc1 | 2.2 to 4.5 |  |  | 0.2 to 0.5 |  |  |  |  | > 32 |  |  |  |  |  |  |  |  | 4 to 16 (≈ 15.4 to 61.5 µM)
4 | Cc1[nH]c(=O)c2nc([N+](=O)[O-])cn2c1C | > 50 | > 50.1 |  | 50 | 50.1 | >32 | 2.6 | 2.51 | > 32 |  |  |  |  |  |  |  |  | 
5 | O=c1c2nc([N+](=O)[O-])cn2ccn1C1CCCCC1 |  |  |  | 5.2 | 5.01 | >32 | 1.4 | 1.26 | > 32 |  | > 32 | > 32 | > 32 | > 32 | > 32 | > 32 | > 32 | 
6 | O=C(NCc1cccc(OC(F)(F)F)c1)c1ncc([N+](=O)[O-])[nH]1 | 2.2 to 4.5 |  |  | 0.2 to 0.5 |  |  |  |  | > 32 |  |  |  |  |  |  |  |  | 4 to 16 (≈ 12.1 to 48.5 µM)
7 | Cc1nc(OCc2cccc(OC(F)(F)F)c2)c2nc([N+](=O)[O-])cn2c1C | 27 | 25.1 |  | 3.9 | 3.98 | >32 | 1.4 | 1.26 | > 32 |  |  |  |  |  |  |  |  | 
8 | O=c1c2nc([N+](=O)[O-])cn2cc(-c2ccccc2)n1CCO | > 50 | > 50.1 | > 75 | 38 | 39.8 |  |  |  | > 32 | > 75 |  |  |  |  |  |  |  | 
9 | Cc1cn2cc([N+](=O)[O-])nc2c(OCc2ccccc2OC(F)(F)F)n1 | > 50 | > 50.1 |  | 5.7 | 6.31 | >32 | 1.2 | 1.26 | > 32 |  |  |  |  |  |  |  |  | 
10 | O=c1c2nc([N+](=O)[O-])cn2ccn1Cc1ccccc1 |  |  |  |  |  |  |  |  |  |  |  |  |  |  |  |  |  | > 64
11 | NC(=O)c1nc([N+](=O)[O-])cn1Cc1cccc(OC(F)(F)F)c1 | > 25 |  |  | 4.1 to 50 |  |  |  |  | > 32 |  |  |  |  |  |  |  |  | > 64
12 | CC(=O)OCCn1ccn2cc([N+](=O)[O-])nc2c1=O |  |  |  |  |  |  |  |  |  |  | > 32 | > 32 | > 32 | > 32 | > 32 | > 32 | > 32 | 
13 | Cc1ccc(COc2nc(C)cn3cc([N+](=O)[O-])nc23)cc1 | 30 | 31.6 |  | 5.7 | 6.31 |  |  |  |  |  |  |  |  |  |  |  |  | 
14 | Cc1nc(OCc2ccccc2OC(F)(F)F)c2nc([N+](=O)[O-])cn2c1C | > 50 | > 50.1 |  | > 50 | > 50.1 | >32 | 1.9 | 2 | > 32 |  |  |  |  |  |  |  |  | 
15 | Cc1ncc([N+](=O)[O-])n1CCO [METRONIDAZOLE] | 4.3 | 3.98 |  | 7.2 | 7.94 |  | > 40 | > 39.8 | > 32 |  |  |  |  |  |  |  |  | 0.5 (≈ 2.92 µM)
16 | Cc1ccc(Cn2cc([N+](=O)[O-])nc2C(N)=O)cc1 | > 25 |  |  | 4.1 to 50 |  |  |  |  | > 32 |  |  |  |  |  |  |  |  | > 64
17 | NC(=O)c1nc([N+](=O)[O-])cn1Cc1ccccc1 | > 25 |  |  | 4.1 to 50 |  |  |  |  | > 32 |  |  |  |  |  |  |  |  | > 64
